# ChEMBL document CHEMBL5058577, “EUbOPEN Chemogenomics Library 2 (Multiplex)” (2022)
# System: HEK-293T
# Assay: Multiplex assay against HEK293T
# Assay type: toxicity, cell-based
# Settings: human
# Outline: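 Four dyes were applied at seeding to live cells: Hoechst33342, BioTracker Green Microtubule Cytoskeleton Dye, MitoTracker Red and Annexin V Alexa Fluor 680. Imaging after compound addition used a CQ1 microscope at 37°C and 5% CO2. CellPathfinder machine-learning gating then sorted cells into Hoechst high-intensity objects or normal cells, normal cells into healthy, pyknosed or fragmented nuclei, and pyknosed cells into mitotic or apoptotic, with tubulin, mitochondrial-mass and membrane-permeability phenotypes given as per cents of healthy-nucleus cells.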
# [1] = 12 h, 1 µM, compound concentration 1 uM, replicate 1
# [2] = 12 h, 1 µM, compound concentration 1 uM, replicate 2
# [3] = 12 h, 10 µM, compound concentration 10 uM, replicate 1
# [4] = 12 h, 10 µM, compound concentration 10 uM, replicate 2
# [5] = 24 h, 1 µM, compound concentration 1 uM, replicate 1
# [6] = 24 h, 1 µM, compound concentration 1 uM, replicate 2
# [7] = 24 h, 10 µM, compound concentration 10 uM, replicate 1
# [8] = 24 h, 10 µM, compound concentration 10 uM, replicate 2
# [9] = 48 h, 1 µM, compound concentration 1 uM, replicate 1
# [10] = 48 h, 1 µM, compound concentration 1 uM, replicate 2
# [11] = 48 h, 10 µM, compound concentration 10 uM, replicate 1
# [12] = 48 h, 10 µM, compound concentration 10 uM, replicate 2
smiles,measurement,setting,value
O=c1ccc2ccc(OCCCCN3CCN(c4cccc5sccc45)CC3)cc2[nH]1 [BREXPIPRAZOLE],Population Apoptotic (%),[1],44%
same,Population Fragmented Nuclei (%),[1],6%
same,Population Healthy Nuclei (%),[1],77%
same,Population Hoechst High Intensity Objects (%),[1],6%
same,Population Membrane Permeable-Phenotype (%),[1],0%
same,Population Mitochondria Different-Phenotype (%),[1],67%
same,Population Mitotic Cells (%),[1],55%
same,Population Normal (%),[1],93%
same,Population Pyknosed Nuclei (%),[1],15%
same,Population Tubulin-Different-Phenotype (%),[1],51%
same,Total Cell Count,[1],392
same,Population Apoptotic (%),[2],42%
same,Population Fragmented Nuclei (%),[2],5%
same,Population Healthy Nuclei (%),[2],80%
same,Population Mitochondria Different-Phenotype (%),[2],69%
same,Population Mitotic Cells (%),[2],57%
same,Population Pyknosed Nuclei (%),[2],14%
same,Population Tubulin-Different-Phenotype (%),[2],47%
same,Total Cell Count,[2],354
same,Population Apoptotic (%),[3],82%
same,Population Fragmented Nuclei (%),[3],17%
same,Population Healthy Nuclei (%),[3],43%
same,Population Hoechst High Intensity Objects (%),[3],66%
same,Population Membrane Permeable-Phenotype (%),[3],0%
same,Population Mitochondria Different-Phenotype (%),[3],97%
same,Population Mitotic Cells (%),[3],17%
same,Population Normal (%),[3],33%
same,Population Pyknosed Nuclei (%),[3],38%
same,Population Tubulin-Different-Phenotype (%),[3],81%
same,Total Cell Count,[3],299
same,Population Apoptotic (%),[4],85%
same,Population Fragmented Nuclei (%),[4],10%
same,Population Healthy Nuclei (%),[4],66%
same,Population Hoechst High Intensity Objects (%),[4],41%
same,Population Mitochondria Different-Phenotype (%),[4],100%
same,Population Mitotic Cells (%),[4],14%
same,Population Normal (%),[4],59%
same,Population Pyknosed Nuclei (%),[4],23%
same,Population Tubulin-Different-Phenotype (%),[4],62%
same,Total Cell Count,[4],200
same,Population Apoptotic (%),[5],41%
same,Population Fragmented Nuclei (%),[5],10%
same,Population Healthy Nuclei (%),[5],73%
same,Population Hoechst High Intensity Objects (%),[5],8%
same,Population Membrane Permeable-Phenotype (%),[5],0%
same,Population Mitochondria Different-Phenotype (%),[5],51%
same,Population Mitotic Cells (%),[5],58%
same,Population Normal (%),[5],91%
same,Population Pyknosed Nuclei (%),[5],16%
same,Population Tubulin-Different-Phenotype (%),[5],36%
same,Total Cell Count,[5],501
same,Population Apoptotic (%),[6],42%
same,Population Fragmented Nuclei (%),[6],4%
same,Population Healthy Nuclei (%),[6],87%
same,Population Hoechst High Intensity Objects (%),[6],2%
same,Population Mitochondria Different-Phenotype (%),[6],52%
same,Population Mitotic Cells (%),[6],57%
same,Population Normal (%),[6],97%
same,Population Pyknosed Nuclei (%),[6],7%
same,Population Tubulin-Different-Phenotype (%),[6],35%
same,Total Cell Count,[6],449
same,Population Apoptotic (%),[7],91%
same,Population Fragmented Nuclei (%),[7],12%
same,Population Healthy Nuclei (%),[7],37%
same,Population Hoechst High Intensity Objects (%),[7],68%
same,Population Membrane Permeable-Phenotype (%),[7],0%
same,Population Mitochondria Different-Phenotype (%),[7],100%
same,Population Mitotic Cells (%),[7],8%
same,Population Normal (%),[7],31%
same,Population Pyknosed Nuclei (%),[7],50%
same,Population Tubulin-Different-Phenotype (%),[7],66%
same,Total Cell Count,[7],284
same,Population Apoptotic (%),[8],89%
same,Population Fragmented Nuclei (%),[8],10%
same,Population Healthy Nuclei (%),[8],59%
same,Population Hoechst High Intensity Objects (%),[8],46%
same,Population Mitochondria Different-Phenotype (%),[8],98%
same,Population Mitotic Cells (%),[8],10%
same,Population Normal (%),[8],53%
same,Population Pyknosed Nuclei (%),[8],30%
same,Population Tubulin-Different-Phenotype (%),[8],57%
same,Total Cell Count,[8],180
same,Population Apoptotic (%),[9],49%
same,Population Fragmented Nuclei (%),[9],9%
same,Population Healthy Nuclei (%),[9],80%
same,Population Hoechst High Intensity Objects (%),[9],5%
same,Population Membrane Permeable-Phenotype (%),[9],0%
same,Population Mitochondria Different-Phenotype (%),[9],47%
same,Population Mitotic Cells (%),[9],50%
same,Population Normal (%),[9],94%
same,Population Pyknosed Nuclei (%),[9],10%
same,Population Tubulin-Different-Phenotype (%),[9],28%
same,Total Cell Count,[9],679
same,Population Apoptotic (%),[10],48%
same,Population Fragmented Nuclei (%),[10],12%
same,Population Healthy Nuclei (%),[10],79%
same,Population Hoechst High Intensity Objects (%),[10],3%
same,Population Membrane Permeable-Phenotype (%),[10],1%
same,Population Mitochondria Different-Phenotype (%),[10],36%
same,Population Mitotic Cells (%),[10],51%
same,Population Normal (%),[10],96%
same,Population Pyknosed Nuclei (%),[10],7%
same,Population Tubulin-Different-Phenotype (%),[10],26%
same,Total Cell Count,[10],644
same,Population Apoptotic (%),[11],93%
same,Population Fragmented Nuclei (%),[11],19%
same,Population Healthy Nuclei (%),[11],30%
same,Population Hoechst High Intensity Objects (%),[11],67%
same,Population Membrane Permeable-Phenotype (%),[11],0%
same,Population Mitochondria Different-Phenotype (%),[11],96%
same,Population Mitotic Cells (%),[11],6%
same,Population Normal (%),[11],32%
same,Population Pyknosed Nuclei (%),[11],50%
same,Population Tubulin-Different-Phenotype (%),[11],51%
same,Total Cell Count,[11],269
same,Population Apoptotic (%),[12],89%
same,Population Fragmented Nuclei (%),[12],14%
same,Population Healthy Nuclei (%),[12],50%
same,Population Hoechst High Intensity Objects (%),[12],52%
same,Population Mitochondria Different-Phenotype (%),[12],97%
same,Population Mitotic Cells (%),[12],10%
same,Population Normal (%),[12],47%
same,Population Pyknosed Nuclei (%),[12],34%
same,Population Tubulin-Different-Phenotype (%),[12],82%
same,Total Cell Count,[12],170
C=CCN1C[C@H](C(=O)N(CCCN(C)C)C(=O)NCC)C[C@@H]2c3cccc4[nH]cc(c34)C[C@H]21 [CABERGOLINE],Population Apoptotic (%),[1],36%
same,Population Fragmented Nuclei (%),[1],4%
same,Population Healthy Nuclei (%),[1],76%
same,Population Hoechst High Intensity Objects (%),[1],8%
same,Population Membrane Permeable-Phenotype (%),[1],0%
same,Population Mitochondria Different-Phenotype (%),[1],51%
same,Population Mitotic Cells (%),[1],63%
same,Population Normal (%),[1],91%
same,Population Pyknosed Nuclei (%),[1],18%
same,Population Tubulin-Different-Phenotype (%),[1],41%
same,Total Cell Count,[1],370
same,Population Apoptotic (%),[2],37%
same,Population Fragmented Nuclei (%),[2],5%
same,Population Healthy Nuclei (%),[2],79%
same,Population Mitochondria Different-Phenotype (%),[2],68%
same,Population Mitotic Cells (%),[2],62%
same,Population Pyknosed Nuclei (%),[2],14%
same,Population Tubulin-Different-Phenotype (%),[2],24%
same,Total Cell Count,[2],322
same,Population Apoptotic (%),[3],53%
same,Population Fragmented Nuclei (%),[3],8%
same,Population Healthy Nuclei (%),[3],76%
same,Population Hoechst High Intensity Objects (%),[3],12%
same,Population Membrane Permeable-Phenotype (%),[3],0%
same,Population Mitochondria Different-Phenotype (%),[3],65%
same,Population Mitotic Cells (%),[3],46%
same,Population Normal (%),[3],87%
same,Population Pyknosed Nuclei (%),[3],14%
same,Population Tubulin-Different-Phenotype (%),[3],54%
same,Total Cell Count,[3],438
same,Population Apoptotic (%),[4],60%
same,Population Fragmented Nuclei (%),[4],6%
same,Population Healthy Nuclei (%),[4],78%
same,Population Hoechst High Intensity Objects (%),[4],8%
same,Population Mitochondria Different-Phenotype (%),[4],81%
same,Population Mitotic Cells (%),[4],40%
same,Population Normal (%),[4],91%
same,Population Tubulin-Different-Phenotype (%),[4],55%
same,Total Cell Count,[4],371
same,Population Apoptotic (%),[5],43%
same,Population Fragmented Nuclei (%),[5],9%
same,Population Healthy Nuclei (%),[5],80%
same,Population Hoechst High Intensity Objects (%),[5],4%
same,Population Membrane Permeable-Phenotype (%),[5],1%
same,Population Mitochondria Different-Phenotype (%),[5],29%
same,Population Mitotic Cells (%),[5],56%
same,Population Normal (%),[5],95%
same,Population Pyknosed Nuclei (%),[5],10%
same,Population Tubulin-Different-Phenotype (%),[5],20%
same,Total Cell Count,[5],512
same,Population Apoptotic (%),[6],40%
same,Population Fragmented Nuclei (%),[6],6%
same,Population Healthy Nuclei (%),[6],83%
same,Population Hoechst High Intensity Objects (%),[6],6%
same,Population Membrane Permeable-Phenotype (%),[6],0%
same,Population Mitochondria Different-Phenotype (%),[6],46%
same,Population Mitotic Cells (%),[6],59%
same,Population Normal (%),[6],93%
same,Population Pyknosed Nuclei (%),[6],9%
same,Population Tubulin-Different-Phenotype (%),[6],19%
same,Total Cell Count,[6],406
same,Population Apoptotic (%),[7],37%
same,Population Fragmented Nuclei (%),[7],10%
same,Population Healthy Nuclei (%),[7],77%
same,Population Hoechst High Intensity Objects (%),[7],8%
same,Population Membrane Permeable-Phenotype (%),[7],0%
same,Population Mitochondria Different-Phenotype (%),[7],51%
same,Population Mitotic Cells (%),[7],62%
same,Population Normal (%),[7],91%
same,Population Pyknosed Nuclei (%),[7],11%
same,Population Tubulin-Different-Phenotype (%),[7],48%
same,Total Cell Count,[7],556
same,Population Apoptotic (%),[8],42%
same,Population Healthy Nuclei (%),[8],79%
same,Population Hoechst High Intensity Objects (%),[8],12%
same,Population Mitochondria Different-Phenotype (%),[8],64%
same,Population Mitotic Cells (%),[8],57%
same,Population Normal (%),[8],87%
same,Population Pyknosed Nuclei (%),[8],9%
same,Population Tubulin-Different-Phenotype (%),[8],43%
same,Total Cell Count,[8],425
same,Population Apoptotic (%),[9],13%
same,Population Fragmented Nuclei (%),[9],12%
same,Population Healthy Nuclei (%),[9],80%
same,Population Hoechst High Intensity Objects (%),[9],4%
same,Population Membrane Permeable-Phenotype (%),[9],1%
same,Population Mitochondria Different-Phenotype (%),[9],21%
same,Population Mitotic Cells (%),[9],86%
same,Population Normal (%),[9],95%
same,Population Pyknosed Nuclei (%),[9],7%
same,Population Tubulin-Different-Phenotype (%),[9],16%
same,Total Cell Count,[9],763
same,Population Apoptotic (%),[10],35%
same,Population Fragmented Nuclei (%),[10],11%
same,Population Healthy Nuclei (%),[10],81%
same,Population Hoechst High Intensity Objects (%),[10],3%
same,Population Mitochondria Different-Phenotype (%),[10],23%
same,Population Mitotic Cells (%),[10],65%
same,Population Normal (%),[10],96%
same,Population Pyknosed Nuclei (%),[10],6%
same,Population Tubulin-Different-Phenotype (%),[10],10%
same,Total Cell Count,[10],633
same,Population Apoptotic (%),[11],26%
same,Population Fragmented Nuclei (%),[11],13%
same,Population Healthy Nuclei (%),[11],76%
same,Population Hoechst High Intensity Objects (%),[11],5%
same,Population Membrane Permeable-Phenotype (%),[11],0%
same,Population Mitochondria Different-Phenotype (%),[11],35%
same,Population Mitotic Cells (%),[11],73%
same,Population Normal (%),[11],94%
same,Population Pyknosed Nuclei (%),[11],9%
same,Population Tubulin-Different-Phenotype (%),[11],25%
same,Total Cell Count,[11],786
same,Population Apoptotic (%),[12],43%
same,Population Fragmented Nuclei (%),[12],10%
same,Population Healthy Nuclei (%),[12],82%
same,Population Hoechst High Intensity Objects (%),[12],6%
same,Population Mitochondria Different-Phenotype (%),[12],32%
same,Population Mitotic Cells (%),[12],56%
same,Population Normal (%),[12],93%
same,Population Pyknosed Nuclei (%),[12],6%
same,Population Tubulin-Different-Phenotype (%),[12],20%
same,Total Cell Count,[12],676
